In publication PMC12679602 (RSC Advances, 2025):
Where “and” joins values, the source holds several entries; their conditions need not be identical. Equal values may be shown once.

Columns and labels:
[1] = tested on: A549-hACE2 cells
[2] = tested on: Staphylococcus aureus TISTR746; experiment: Disc diffusion, S. aureus; format: cell-based; details: for Inhibition zone ± SD, S. aureus: 1 mg per disc, 6 mm disc, 37 °C, 18–24 h
Method in brief: (§1)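 Test compounds were dissolved in DMSO, and 1 mg was loaded onto sterile 6 mm paper discs. Nutrient agar plates were inoculated with bacterial suspension adjusted to 0.5 McFarland. Each plate held four zones: DMSO negative control, ciprofloxacin positive control (5 µg per disc), the free bile acid and its salts. Plates were incubated at 37 °C for 18–24 h. Inhibition zones were read in mm, in triplicate.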

[3] = tested on: S. flexneri ATCC 9199; experiment: Disc diffusion, S. flexneri; format: cell-based, Shigella flexneri; details: for Inhibition zone ± SD, S. flexneri: 1 mg per disc, 6 mm disc, 37 °C, 18–24 h
Method in brief: as §1

[4] = tested on: Escherichia coli TISTR117; experiment: Disc diffusion, E. coli; format: cell-based; details: for Inhibition zone ± SD, E. coli: 1 mg per disc, 6 mm disc, 37 °C, 18–24 h
Method in brief: as §1

[5] = tested on: Staphylococcus epidermidis TISTR2172; experiment: Disc diffusion, S. epidermidis; format: cell-based; details: for Inhibition zone ± SD, S. epidermidis: 1 mg per disc, 6 mm disc, 37 °C, 18–24 h
Method in brief: as §1

[6] = tested on: Bacillus cereus TISTR035; experiment: Disc diffusion, B. cereus; format: cell-based; details: for Inhibition zone ± SD, B. cereus: 1 mg per disc, 6 mm disc, 37 °C, 18–24 h
Method in brief: as §1

[7] = tested on: Pseudomonas aeruginosa TISTR357; experiment: Disc diffusion, P. aeruginosa; format: cell-based; details: for Inhibition zone ± SD, P. aeruginosa: 1 mg per disc, 6 mm disc, 37 °C, 18–24 h
Method in brief: as §1

[8] = tested on: Candida albicans TISTR5554; experiment: Disc diffusion, C. albicans; format: cell-based; details: for Inhibition zone ± SD, C. albicans: 1 mg per disc, 6 mm disc, 37 °C, 18–24 h
Method in brief: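 Disc diffusion against the yeast. Test compound was in DMSO at 1 mg per 6 mm sterile paper disc, on nutrient agar inoculated with suspension standardized to 0.5 McFarland. Each plate carried a DMSO negative control, amphotericin B positive control (10 µg per disc), the free bile acid and its salts. Incubation was 37 °C for 18–24 h. Zone of inhibition was measured in mm, in triplicate.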

[9] = tested on: S. typhi; experiment: Disc diffusion, S. typhi; format: cell-based, Salmonella enterica serovar Typhimurium TISTR1470; details: for Inhibition zone ± SD, S. typhi: 1 mg per disc, 6 mm disc, 37 °C, 18–24 h
Method in brief: as §1

[10] = tested on: Enterococcus faecalis TISTR927; experiment: Disc diffusion, E. faecalis; format: cell-based; details: for Inhibition zone ± SD, E. faecalis: 1 mg per disc, 6 mm disc, 37 °C, 18–24 h
Method in brief: as §1

[11] = in vitro; details: human
[12] = tested on: B. cereus, S. aureus, S. epidermidis, E. faecalis, and E. coli; experiment: Disc diffusion, range over strains as summarised in text; format: cell-based; details: for inhibition zones, range over strains: B. cereus, S. aureus, S. epidermidis, E. faecalis, E. coli, 1 mg per disc
Method in brief: as §1

[13] = Staphylococcus aureus, TISTR746, read-out: Inhibition zone ± SD, S. aureus
[14] = Escherichia coli, TISTR117, read-out: Inhibition zone ± SD, E. coli
[15] = Staphylococcus epidermidis, TISTR2172, read-out: Inhibition zone ± SD, S. epidermidis
[16] = Bacillus cereus, TISTR035, read-out: Inhibition zone ± SD, B. cereus
[17] = Enterococcus faecalis, TISTR927, read-out: Inhibition zone ± SD, E. faecalis

Compound | Inhibition zone ± SD, S. aureus [2] | Inhibition zone ± SD, S. flexneri [3] | Inhibition zone ± SD, E. coli [4] | Inhibition zone ± SD, S. epidermidis [5] | Inhibition zone ± SD, B. cereus [6] | Inhibition zone ± SD, P. aeruginosa [7] | Inhibition zone ± SD, C. albicans [8] | Inhibition zone ± SD, S. typhi [9] | Inhibition zone ± SD, E. faecalis [10] | also measured
CCO [Ethanol, ethanol, reference compound] | – | – | – | – | – | – | – | – | – | CC50 [1]: >70% v/v
CC(CCC(=O)[O-])C1CCC2C3C(O)CC4CC(O)CCC4(C)C3CCC12C.C[N+](C)(C)CCO (stereo not shown) [[UDCA][Z] (12)] | 10.3 ± 1.7 mm | Inactive | 10.1 ± 1.1 mm | 13.0 ± 0.5 mm | 12.5 ± 0.5 mm | Inactive | Inactive | Inactive | – | –
C[C@H](CCC(=O)[O-])[C@H]1CC[C@H]2[C@@H]3[C@H](O)C[C@@H]4C[C@H](O)CC[C@]4(C)[C@H]3CC[C@]12C.C[N+](C)(C)CCO [[CDCA][Z] (16)] | 13.8 mm and 13.8 ± 1.3 mm | Inactive | 10.4 mm and 10.4 ± 1.2 mm | 17.1 mm and 17.1 ± 0.5 mm | 16.4 mm and 16.4 ± 0.7 mm | Inactive | Inactive | Inactive | 12.2 mm and 12.2 ± 2.6 mm | –
O=C(O)c1cn(C2CC2)c2cc(N3CCNCC3)c(F)cc2c1=O [ciprofloxacin, reference compound] | – | – | – | – | – | – | – | – | – | zone of inhibition at 5 µg/disc [2, 13]: 31 ± 1.5 mm; zone of inhibition at 5 µg/disc ([3]; Shigella flexneri, ATCC9199, read-out: Inhibition zone ± SD, S. flexneri): 42.1 ± 0.7 mm; zone of inhibition at 5 µg/disc [4, 14]: 38.5 ± 2.1 mm; zone of inhibition at 5 µg/disc [5, 15]: 36.4 ± 0.4 mm; zone of inhibition at 5 µg/disc [6, 16]: 33.2 ± 1.6 mm; zone of inhibition at 5 µg/disc ([7]; Pseudomonas aeruginosa, TISTR357, read-out: Inhibition zone ± SD, P. aeruginosa): 31.2 ± 1.1 mm; zone of inhibition at 5 µg/disc [10, 17]: 24.1 ± 1 mm; zone of inhibition at 5 µg/disc ([9]; Salmonella enterica, TYPHI, read-out: Inhibition zone ± SD, S. typhi): 39.3 ± 2.6 mm
C[C@@H]1[C@H](O)[C@@H](C)/C=C/C=C/C=C/C=C/C=C/C=C/C=C/[C@H](O[C@@H]2O[C@H](C)[C@@H](O)[C@H](N)[C@@H]2O)C[C@@H]2O[C@](O)(C[C@@H](O)C[C@@H](O)[C@H](O)CC[C@@H](O)C[C@@H](O)CC(=O)O[C@H]1C)C[C@H](O)[C@H]2C(=O)O [amphotericin B, reference compound] | – | – | – | – | – | – | – | – | – | zone of inhibition at 10 µg/disc ([8]; Candida albicans, TISTR5554, read-out: Inhibition zone ± SD, C. albicans): 21.8 ± 1.3 mm
C[C@H](CCC(=O)[O-])[C@H]1CC[C@H]2[C@@H]3CC[C@@H]4C[C@H](O)CC[C@]4(C)[C@H]3CC[C@]12C.C[N+](C)(C)CCO [[LCA][Z] (4)] | – | Inactive | – | – | 7.8 mm and 7.8 ± 1.2 mm | Inactive | Inactive | Inactive | – | CC50 [1]: >50 µg/mL; cytotoxicity [1]: did not exhibit cytotoxicity
C[C@H](CCC(=O)O)[C@H]1CC[C@H]2[C@@H]3CC[C@@H]4C[C@H](O)CC[C@]4(C)[C@H]3CC[C@]12C [LCA (1), lithocholic acid] | – | Inactive | – | – | – | Inactive | Inactive | Inactive | – | CC50 [11]: > 50 µg/mL; cytotoxicity [1]: did not show cytotoxicity
C[C@H](CCC(=O)[O-])[C@H]1CC[C@H]2[C@@H]3CC[C@@H]4C[C@H](O)CC[C@]4(C)[C@H]3C[C@H](O)[C@]12C.C[N+](C)(C)CCO [[DCA][Z] (8)] | 15.4 ± 2.0 mm | Inactive | 13.0 ± 1.9 mm | 19.1 mm and 19.1 ± 0.2 mm | 18.1 ± 1.7 mm | Inactive | Inactive | Inactive | 15.0 mm and 15.0 ± 1.3 mm | inhibition zones, range over strains [12]: 13.0–19.1 mm; improvement in antibacterial activity compared to its bile acid DCA (5) ([12]; S. epidermidis and E. faecalis inhibition zones): 41.4–41.5%
C[C@H](CCC(=O)O)[C@H]1CC[C@H]2[C@@H]3CC[C@@H]4C[C@H](O)CC[C@]4(C)[C@H]3C[C@H](O)[C@]12C [DCA (5), deoxycholic acid] | 11.7 ± 1.6 mm | Inactive | 10.9 ± 1.6 mm | 13.5 ± 0.7 mm | 14.4 ± 1.5 mm | Inactive | Inactive | Inactive | 10.6 ± 0.4 mm | zone of inhibition at 1000 µg/disc [5, 15]: 13.5 mm; inhibition zones, range over strains [12]: 10.6–14.4 mm; zone of inhibition at 1000 µg/disc [10, 17]: 10.6 mm
C[C@H](CCC(=O)O)[C@H]1CC[C@H]2[C@@H]3[C@@H](O)C[C@@H]4C[C@H](O)CC[C@]4(C)[C@H]3CC[C@]12C [UDCA (9), ursodeoxycholic acid] | 7.8 ± 0.8 mm | Inactive | 7.4 ± 0.4 mm | 9.6 ± 0.4 mm | 8.7 ± 0.3 mm | Inactive | Inactive | Inactive | – | –
C[C@H](CCC(=O)O)[C@H]1CC[C@H]2[C@@H]3[C@H](O)C[C@@H]4C[C@H](O)CC[C@]4(C)[C@H]3CC[C@]12C [CDCA (13), chenodeoxycholic acid] | 9.4 ± 0.8 mm | Inactive | 7.6 ± 0.6 mm | 11.8 ± 0.4 mm | 13.5 ± 0.4 mm | Inactive | Inactive | Inactive | 8.4 ± 1.1 mm | zone of inhibition at 1000 µg/disc [2, 13]: 9.4 mm; zone of inhibition at 1000 µg/disc [4, 14]: 7.6 mm; zone of inhibition at 1000 µg/disc [5, 15]: 11.8 mm; zone of inhibition at 1000 µg/disc [6, 16]: 13.5 mm; zone of inhibition at 1000 µg/disc [10, 17]: 8.4 mm
